A1 inh = caspase 3/7 activation in MEF A1-2A-BIM cells, primary screen, A1 inhibitor project, cell-based, luminescence, HTS. AID 2462, 2010. 330,000 compounds, 0.066% hits. caspase activation, % (test concentration not listed). Caspase-Glo 3/7 luminescence, 3 h; percent of clofoctol response, vehicle zero;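 active = over half of replicate activation scores above 10%, or exactly half above 10 with the replicate mean above 10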
HKDC1 inh = HKDC1 hexokinase inhibitors, primary screen, biochemical, fluorescence, uHTS; Q2TB90; recombinant HKDC1, G6PDH/diaphorase resazurin coupled fluorescence; inhibition, % at 20 µM; 340,000 compounds, 0.16% hits; AID 493160, 2011;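 active = inhibition above about 35% when tested at 20 µM, limit read from the data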;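 also: plate controls were DMSO wells with enzyme for no effect and DMSO wells lacking enzyme for full effect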
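Material – in-house recombinant HK5 (HKDC1) enzyme · Quantity – HKDC1 at 5 µg/mL · Buffer or medium – pH 8.0 Tris buffer with 10 mM MgCl2 · Reagent – glucose with 1 mM ATP · Dosing – single 20 µM dose · Times – reaction time 90 min, room temperature, protected from light · Technique – resorufin fluorescence at 613 nm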
HDAC3 inh = HDAC3 deacetylase inhibitors, primary screen, biochemical, fluorescence, cell-free homogeneous; 320,000 compounds, 0.15% hits; inhibition, % at 8.3 µM; recombinant HDAC3, fluorogenic peptide/trypsin coupled; in the data active = inhibition above about 26%, passing the limit was not always enough
Target sequence (O15379 whole entry, looked up): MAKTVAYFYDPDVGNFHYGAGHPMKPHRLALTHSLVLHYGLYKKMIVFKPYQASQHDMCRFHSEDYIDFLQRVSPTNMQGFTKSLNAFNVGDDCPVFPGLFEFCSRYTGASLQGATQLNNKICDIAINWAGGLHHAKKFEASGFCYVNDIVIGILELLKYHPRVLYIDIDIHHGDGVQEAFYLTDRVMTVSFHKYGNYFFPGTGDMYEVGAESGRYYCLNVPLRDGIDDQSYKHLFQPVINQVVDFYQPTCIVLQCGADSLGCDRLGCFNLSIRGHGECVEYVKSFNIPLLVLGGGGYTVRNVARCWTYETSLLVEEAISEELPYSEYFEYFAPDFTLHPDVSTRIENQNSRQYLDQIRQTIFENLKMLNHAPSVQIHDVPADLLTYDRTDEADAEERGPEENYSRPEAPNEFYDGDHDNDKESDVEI
LANA-H2A inh = blockers of LANA interaction with H2A/H2B – biochemical, FP readout, HTS, primary screen; AID 2629, 2010; Protein LANA1 (Human herpesvirus 8 type P (isolate GK18)), Q9QR71; inhibition, % (no concentration beside the values); cell-free LANA-H2A/H2B peptide, fluorescence polarization; 320,000 compounds, 0.6% hits; in the data active = inhibition mostly above about 10%, no sharp cut-off; inactive = mostly below about 6.7%
ATG4B inhibitor = ATG4B protease inhibitors, primary screen, biochemical, fluorescence, uHTS. Cysteine protease ATG4B (Homo sapiens), Q9Y4P1. ATG4B cleavage of LC3-PLA2, NBD-HPC fluorescence, 1 h. inhibition, % at 8.33 µM. 340,000 compounds, 0.51% hits; in the data active = inhibition above about 40%
AI-2 QS mod = Vibrio harveyi AI-2 quorum sensing modulators, primary screen, JMH597 strain, luminescence/OD600 ratio; Vibrio harveyi JMH597 AI-2 luminescence/OD600 ratio, 9 h; hits give low values; strain lacks LuxN and CqsS sensors; 0 = neutral-control median; 300,000 compounds, 0.4% hits; AID 2094, 2009; activity change, % at 7.5 µM; in the data active = activity change below about -75%, passing the limit was not always enough;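 also: luminescence divided by OD600 gain over 9 h not by final OD600 alone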
ATG4B confirm = ATG4B protease inhibitors, retest, confirmation, biochemical, fluorescence, single concentration. AID 504757, 2011. ATG4B protease fluorescent substrate cleavage assay. shares compounds with ATG4B inhibitor. 320 compounds, 92% hits. inhibition, % at 8.33 µM; in the data active = inhibition above about 39%
PLA2 ctr = PLA2 enzyme inhibition, counter-screen for ATG4B inhibitor project, biochemical, single concentration, uHTS hits; shares compounds with ATG4B inhibitor; purified PLA2, NBD-C6-HPC fluorescence, 45 min; inhibition, % at 8.33 µM; 1,600 compounds, 66% hits; AID 588402, 2011; in the data active = inhibition above about 50%
Target sequence (P04054 whole entry, looked up): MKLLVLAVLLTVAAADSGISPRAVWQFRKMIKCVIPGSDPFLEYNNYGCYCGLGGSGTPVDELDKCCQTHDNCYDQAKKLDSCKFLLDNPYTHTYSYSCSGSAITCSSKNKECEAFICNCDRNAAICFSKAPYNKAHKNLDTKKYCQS
* hit, by the source's call. The list is not random: actives were taken first. Their share in the collection is about 1.8%.

`Cc1ccc(S(=O)(=O)NCc2c(Cl)cccc2Oc2ccccc2)cc1` gave A1 inh 0, HKDC1 inh 5, HDAC3 inh 8, LANA-H2A inh -7, ATG4B inhibitor 63*, AI-2 QS mod 28 and PLA2 ctr 59*.
`O=Cc1cn(-c2ccccc2)nc1-c1ccc(F)cc1` gave A1 inh 0, HKDC1 inh 5, HDAC3 inh -2, LANA-H2A inh 5, ATG4B inhibitor 29 and AI-2 QS mod -10.
`CCn1cc(C(=O)OCC(=O)Nc2ccccc2OC(F)F)c(=O)c2ccc(C)nc21` gave A1 inh 0, HKDC1 inh -4, HDAC3 inh 2, LANA-H2A inh 1 and ATG4B inhibitor -2.
`O=C(CN1CCCCC1)Nc1ccccc1-c1ccccc1` gave A1 inh 1, HKDC1 inh -6, HDAC3 inh -6, LANA-H2A inh 0, ATG4B inhibitor 46*, AI-2 QS mod 6 and PLA2 ctr 59*.
Screening Cc1ccc(C)c(C(C)NC(=S)NCc2ccc(F)cc2)c1 (stereo not given) returned A1 inh 0, HKDC1 inh 7, HDAC3 inh -1, LANA-H2A inh 9, ATG4B inhibitor 49*, AI-2 QS mod -7 and PLA2 ctr 50*.
For N#Cc1ccc(N2CCOCC2)nc1 the results were A1 inh 0, HKDC1 inh -4, HDAC3 inh -2, LANA-H2A inh -2, ATG4B inhibitor 0 and AI-2 QS mod -3.
`O=C(NNC(=O)C1CCN(S(=O)(=O)c2ccc(Cl)cc2)CC1)c1ccc(Cl)cc1` gave A1 inh 0, HKDC1 inh -1, HDAC3 inh 6, LANA-H2A inh 3, ATG4B inhibitor -10 and AI-2 QS mod 14.
For O=C(Cc1cn(Cc2cccc(Cl)c2)c2ccccc12)N1CCCCCC1 the results were A1 inh 0, HKDC1 inh 4, HDAC3 inh 3, LANA-H2A inh 7, ATG4B inhibitor 50*, AI-2 QS mod 5 and PLA2 ctr 47.
COc1ccc(Br)cc1CNC(=O)C1CCCN(c2nc3ccccc3o2)C1 (stereo not given) was read as A1 inh 1, HKDC1 inh 14, HDAC3 inh -15, LANA-H2A inh 0, ATG4B inhibitor 64*, AI-2 QS mod 4 and PLA2 ctr 68*.
Cn1cccc1C(=O)NC(=O)COC(=O)CC12CC3CC(CC(C3)C1)C2 was read as A1 inh -1, HKDC1 inh -3, HDAC3 inh 16, LANA-H2A inh 4, ATG4B inhibitor 62*, AI-2 QS mod 18 and PLA2 ctr 54*.
`COc1ccccc1NNC(=O)c1cc(C(C)(C)C)nn1Cc1ccccc1` gave A1 inh -1, HKDC1 inh 1, HDAC3 inh -2, LANA-H2A inh 13, ATG4B inhibitor -5 and AI-2 QS mod 29.
Screening CC(C)(C)c1ccc(-c2nc(NCc3cccnc3)c3ccccc3n2)cc1 returned A1 inh 0, HKDC1 inh -3, HDAC3 inh 19, LANA-H2A inh -2, ATG4B inhibitor 68*, AI-2 QS mod 22 and PLA2 ctr 82*.
Screening CCOc1ccc(NC(=O)CN(C)C(=O)c2cc(C)nc3ccccc23)cc1OCC returned A1 inh -1, HKDC1 inh 3, HDAC3 inh 8, LANA-H2A inh -5 and ATG4B inhibitor 1.
`Cc1c(C)c2ccc(OCC(=O)NCCCn3ccnc3)cc2oc1=O` gave A1 inh 0, HKDC1 inh -3, HDAC3 inh -27, LANA-H2A inh 2, ATG4B inhibitor -2 and AI-2 QS mod 4.
For N#CC1=C(N)OC2=C(C(=O)CC(c3ccco3)C2)C1c1ccc(OCc2c(F)cccc2Cl)cc1 (stereo not given) the results were A1 inh 0, HKDC1 inh -7, HDAC3 inh 1, LANA-H2A inh 5, ATG4B inhibitor 87*, AI-2 QS mod 29 and PLA2 ctr 89*.
Screening O=C(CSc1nc2ccccc2n1Cc1ccc(Cl)cc1)N/N=C/c1ccc(C(=O)O)cc1 returned A1 inh 0, HKDC1 inh 3, HDAC3 inh -1, LANA-H2A inh -1, ATG4B inhibitor 4 and AI-2 QS mod 15.
Screening C/C=C/c1ccc(Oc2nnnn2-c2ccc(C(N)=O)cc2)c(OC)c1 returned A1 inh 0, HKDC1 inh -1, HDAC3 inh 0, LANA-H2A inh -2, ATG4B inhibitor 69*, AI-2 QS mod 8 and PLA2 ctr 80*.
Screening CC(=O)Nc1ccc(NC(=O)CCc2ccc(C)o2)cc1 returned A1 inh 0, HKDC1 inh -2, HDAC3 inh 10, LANA-H2A inh 0, ATG4B inhibitor -4 and AI-2 QS mod 13.
Screening Cc1nnc(N2CCC(C(=O)N3CCCCCC3)CC2)c2nn(-c3ccc(Cl)cc3)c(C)c12 returned A1 inh 0, HKDC1 inh 4, HDAC3 inh 0, LANA-H2A inh 2, ATG4B inhibitor 76*, AI-2 QS mod 22 and PLA2 ctr 86*.
Screening COc1cc(OC)cc(-c2nnc(SCc3c(F)cccc3Cl)o2)c1 returned A1 inh -1, HKDC1 inh -5, HDAC3 inh 6, LANA-H2A inh 0, ATG4B inhibitor 59*, AI-2 QS mod 32 and PLA2 ctr 58*.
C=CCN1C(c2ccc(Br)cc2)=CS/C1=C(\C#N)c1nnc(N2CCOCC2)n1-c1ccccc1 was read as HKDC1 inh 5, ATG4B inhibitor 52* and PLA2 ctr 69*.
